Here are results for 15 molecules from ChEMBL document CHEMBL1156068, “Synthesis, pharmacological and antiviral activity of 1,3-thiazepine derivatives” (Eur J Med Chem, 2009).

For data set [1], the system named is Bovine viral diarrhea virus 1. The data set is described as follows: Antiviral activity against Bovine viral diarrhea virus infected in MDBK cells assessed as protection against virus induced cytopathogenicity after 3 to 4 days by MTT assay. Format: functional, organism-based. Summed up: (§1)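 Monolayers were grown overnight at 37 °C, 5% CO2: MDBK at 3×10^4 cells/well, BHK at 5×10^4 cells/well. Cells infected at m.o.i. 0.01. After 1 h, serial compound dilutions added in MEM with 1% FCS. Viability read by MTT after 3–4 days at 37 °C. EC50 is the concentration giving 50% protection from cytopathogenicity.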
Background: Protection from cytopathic effect is a common read-out in antiviral testing.

Another data set has as its system Vaccinia virus. The experiment in a line: Antiviral activity against Vaccinia virus infected in african green monkey Vero76 cells after 3 days by plaque reduction assay. The following applies: Orthopoxvirus vaccinia; Vero 76. Format: functional, organism-based.
The subject of data set [2] is Mammalian orthoreovirus 1. The data set is described as follows: Antiviral activity against Reo virus type-1 infected in BHK-21 cells assessed as protection against virus induced cytopathogenicity after 3 to 4 days by MTT assay. In kind it is functional, organism-based. Summed up:
as §1

Data set [3] has as its system Human immunodeficiency virus 1. The data set is described as follows: Antiviral activity against wild type HIV1 3B infected in human MT4 cells assessed as protection against virus induced cytopathogenicity after 4 days by MTT assay. Particulars: Human immunodeficiency virus 1, 3B, MT4, 96 h. In kind it is functional, organism-based. Summed up:
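MT-4 cells (1×10^4/well) in RPMI with serial compound dilutions were infected with HIV-1 (100 CCID50; m.o.i. 0.01). After 4 days, viability was measured by MTT. EC50 is the concentration giving 50% protection from virus-induced cytopathogenicity. Compounds were prepared as 100 mM DMSO stocks diluted in medium.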

The next data set deals with Poliovirus 1. The data set is described as follows: Antiviral activity against Poliovirus type 1 Sabin infected in african green monkey Vero76 cells after 2 days by plaque reduction assay. The following applies: Vero 76. Format: functional, cell-based. In general terms: In a plaque reduction assay, fewer plaques than in the control indicate reduced infectivity or spread.

Data set [4] has as its system Respiratory syncytial virus. The data set is described as follows: Antiviral activity against Respiratory syncytial virus infected in african green monkey Vero76 cells after 5 days by plaque reduction assay. Format: functional, organism-based. The following applies: Vero 76. Summed up:
(§2)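 Vero 76 monolayers (2×10^5 cells/well, overnight) infected to give 50–100 PFU/well. Unadsorbed virus removed, then DMEM with 1% FCS, 0.75% methylcellulose and serial compound dilutions added. Incubated at 37 °C for 3 days (CVB-2, HSV-1) or 5 days (RSV). Fixed and stained with 50% ethanol/0.8% crystal violet in PBS; plaques counted.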

Data set [5] in a line: Cytotoxicity against human MT4 cells assessed as reduction of cell viability after 96 hrs by MTT assay. Format: cell-based. The procedure, abridged:
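Exponentially growing, mock-infected MT-4 cells were seeded at 1×10^5 cells mL-1 in RPMI-1640 with 10% FCS and penicillin/streptomycin, with serial compound dilutions. Incubated 96 h at 37 °C, 5% CO2, then viability read by MTT. CC50 is the concentration reducing viability by 50%.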

Another data set concerns Yellow fever virus. The data set is described as follows: Antiviral activity against Yellow fever virus infected in BHK-21 cells assessed as protection against virus induced cytopathogenicity after 3 to 4 days by MTT assay. In kind it is functional, organism-based. The procedure, abridged:
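BHK cells were seeded at 5 × 10^4 per well and grown overnight to monolayers, then infected at m.o.i. 0.01 in serum-free medium. One hour later, MEM Earle's with 1% FCS (final) and serial compound dilutions were added. After 3–4 days at 37 °C, viability was read by MTT. EC50 is the concentration giving 50% protection from virus-induced cytopathogenicity.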

For data set [6], the system named is Vesicular stomatitis virus. The experiment in a line: Antiviral activity against Vesicular stomatitis virus infected in african green monkey Vero76 cells after 2 days by plaque reduction assay. In kind it is functional, organism-based. Particulars: Vero 76.
The next data set relates to Human alphaherpesvirus 1. The data set is described as follows: Antiviral activity against HSV1 infected in african green monkey Vero76 cells after 3 days by plaque reduction assay. Particulars: Vero 76. In kind it is functional, organism-based. The procedure, abridged: as §2
The subject of the next data set is Coxsackievirus B2. The data set is described as follows: Antiviral activity against Coxsackie virus B2 infected in african green monkey Vero76 cells after 3 days by plaque reduction assay. The following applies: Vero 76. Format: functional, organism-based. The procedure, abridged:
as §2

Activity calls are given as the source filed them. The rule behind the calls is not given here.

One may read the EC50 as the concentration giving half of the maximal effect. As a reminder, the CC50 is the concentration that lowers cell viability or growth by half. Consider `CC(C)C12C=CC(C)(CC1)C1C(=O)N(NC(=S)Nc3ccc(Cl)c(Cl)c3)C(=O)C12` (stereo not drawn), for which the result (in data set [1]; in the data set on Vaccinia virus; in data set [2]; with Poliovirus 1; in data set [4]; with Yellow fever virus) was inactive. In addition, the result (in data set [6]; with Human alphaherpesvirus 1; with Coxsackievirus B2) was inactive. Besides, the EC50 in data set [3] is more than 59 µM. In data set [5], the CC50 at 96 h was determined as 59 µM.
Regarding `CC1=CC2C(C(C)C)CC1C1C(=O)N(N3CCCCS/C3=N\c3ccc(I)cc3)C(=O)C21` (stereo not drawn), the result (in [1]; in the data set with Vaccinia virus; in data set [2]; in the data set with Poliovirus 1; in data set [4]; in the data set with Yellow fever virus) was inactive. Moreover, the outcome (in data set [6]; with Human alphaherpesvirus 1; with Coxsackievirus B2) was inactive. For the same molecule, the EC50 in data set [3] is more than 22 µM. In data set [5], the CC50 at 96 h was 22 µM.
`C=CC/N=C1\SCCCCN1N1C(=O)C2C3CC(C(C)C)C(C=C3C)C2C1=O` (stereo not drawn): the outcome (in [1]; in the data set on Vaccinia virus; in data set [2]; with Poliovirus 1; in data set [4]; in the data set on Yellow fever virus) was inactive. Moreover, the outcome (in data set [6]; in the data set on Human alphaherpesvirus 1; in the data set on Coxsackievirus B2) was inactive. Further, the EC50 in [3] was more than 59 µM. Further, in [5], the CC50 at 96 h worked out at 59 µM.
For `CC1=CC2C(C(C)C)CC1C1C(=O)N(NC(=S)Nc3ccc(C)cc3)C(=O)C21` (stereo not drawn), the result (in data set [1]; with Vaccinia virus; in data set [2]; in the data set with Poliovirus 1; in data set [4]; in the data set with Yellow fever virus) was inactive. Further, the result (in [6]; in the data set on Human alphaherpesvirus 1; in the data set on Coxsackievirus B2) was inactive.
Turning to `CC1=CC2C(C(C)C)CC1C1C(=O)N(N3CCCCS/C3=N\c3ccc(Cl)c(Cl)c3)C(=O)C21` (stereo not drawn), the result (in data set [1]; with Vaccinia virus; in data set [2]; with Poliovirus 1; in [4]; in the data set with Yellow fever virus) was inactive. The result (in [6]; with Human alphaherpesvirus 1; with Coxsackievirus B2) was inactive. Besides, in data set [3], the EC50 was more than 100 µM. The CC50 at 96 h in data set [5] stood at 100 µM.
Regarding `C=CCNC(=S)NN1C(=O)C2C(C1=O)C1(C(C)C)C=CC2(C)CC1` (stereo not drawn), the EC50 is 52 µM in [1] (Bovine viral diarrhea virus isolates and strains); more than 100 µM in data set [3]. For the same molecule, the result (in the data set on Vaccinia virus; in data set [2]; in the data set on Poliovirus 1; in data set [4]; in data set [6]; in the data set with Human alphaherpesvirus 1) was inactive. The result with Coxsackievirus B2 was inactive. Moreover, in data set [5], the CC50 at 96 h was more than 100 µM.
On to `C=CC/N=C1\SCCCCN1N1C(=O)C2C(C1=O)C1(C(C)C)C=CC2(C)CC1` (stereo not drawn), for which the result (in [1]; with Vaccinia virus; in data set [2]; with Poliovirus 1; in data set [4]; in the data set with Yellow fever virus) was inactive. Moreover, the outcome (in data set [6]; with Human alphaherpesvirus 1; with Coxsackievirus B2) was inactive. Moreover, the EC50 in data set [3] was more than 58 µM. Also, in data set [5], the CC50 at 96 h stood at 58 µM.
`Cc1ccc(/N=C2\SCCCCN2N2C(=O)C3C(C2=O)C2(C(C)C)C=CC3(C)CC2)cc1` (stereo not drawn): the outcome (in data set [1]; in the data set with Vaccinia virus; in data set [2]; with Poliovirus 1; in data set [4]; with Yellow fever virus) was inactive. Moreover, the outcome (in data set [6]; in the data set on Human alphaherpesvirus 1; in the data set with Coxsackievirus B2) was inactive.
Turning to `CC1=CC2C(C(C)C)CC1C1C(=O)N(N3CCCCS/C3=N\c3ccc(Cl)cc3)C(=O)C21` (stereo not drawn), the result (in data set [1]; in the data set on Vaccinia virus; in [2]; in the data set with Poliovirus 1; in data set [4]; in the data set on Yellow fever virus) was inactive. The result (in [6]; in the data set with Human alphaherpesvirus 1; in the data set with Coxsackievirus B2) was inactive. Moreover, the EC50 in data set [3] was more than 30 µM. For the same molecule, in data set [5], the 50% cytotoxic concentration (CC50) at 96 h is 30 µM.
For `C=CCNC(=S)NN1C(=O)C2C3CC(C(C)C)C(C=C3C)C2C1=O` (stereo not drawn), the outcome (in [1]; in the data set with Vaccinia virus; in data set [2]; in the data set on Poliovirus 1; in [4]; in the data set with Yellow fever virus) was inactive. Also, the outcome (in [6]; in the data set with Human alphaherpesvirus 1; with Coxsackievirus B2) was inactive. Besides, in data set [3], the EC50 was more than 100 µM. Besides, the CC50 at 96 h in data set [5] is more than 100 µM.
Take `CC(C)C12C=CC(C)(CC1)C1C(=O)N(NC(=S)Nc3ccc(Cl)cc3)C(=O)C12` (stereo not drawn): the outcome (in data set [1]; with Vaccinia virus; in data set [2]; in the data set with Poliovirus 1; in [4]; in the data set on Yellow fever virus) was inactive. Also, the outcome (in data set [6]; in the data set with Human alphaherpesvirus 1; in the data set with Coxsackievirus B2) was inactive.
Regarding `Cc1ccc(NC(=S)NN2C(=O)C3C(C2=O)C2(C(C)C)C=CC3(C)CC2)cc1` (stereo not drawn), the outcome (in [1]; in the data set with Vaccinia virus; in [2]; with Poliovirus 1; in data set [4]; in the data set on Yellow fever virus) was inactive. Besides, the result (in data set [6]; in the data set with Human alphaherpesvirus 1; with Coxsackievirus B2) was inactive.
Consider `O=C1Nc2ccc(Cl)cc2[C@@](C#CC2CC2)(C(F)(F)F)O1` [EFAVIRENZ], for which, in data set [5], the CC50 at 96 h worked out at 35 µM.
On to `CC(C)C12C=CC(C)(CC1)C1C(=O)N(NC(=S)Nc3ccc(F)cc3)C(=O)C12` (stereo not drawn), for which the result (in data set [1]; in the data set with Vaccinia virus; in data set [2]; with Poliovirus 1; in data set [4]; with Yellow fever virus) was inactive. Also, the result (in [6]; with Human alphaherpesvirus 1; in the data set with Coxsackievirus B2) was inactive.
As to `CC(C)C12C=CC(C)(CC1)C1C(=O)N(NC(=S)NCc3ccccc3)C(=O)C12` (stereo not drawn), the outcome (with Vaccinia virus; in [2]; in the data set with Poliovirus 1; in data set [4]; in data set [6]; in the data set on Human alphaherpesvirus 1) was inactive. Also, in the data set on Coxsackievirus B2, the result was inactive. The values for the EC50 (in data set [3]; with Yellow fever virus) were more than 58 µM and 41 µM, respectively. Moreover, the CC50 at 96 h in [5] was found to be 58 µM.
